Assays:
[1] = target: recombinant human PFKFB3 protein (Homo sapiens, UniProt Q16875); assay: Recombinant PFKFB3 kinase assay; assay type: biochemical
[2] = test system: Jurkat T cell leukemia cells; assay: Cell viability, trypan blue exclusion; assay type: cell-based; settings: Homo sapiens, 48 h, read-out: IC50 cytotoxic effects (viability)
[3] = test system: H522 human lung adenocarcinoma cells; assay: Cell viability, trypan blue exclusion; assay type: cell-based; settings: NCI-H522, 48 h, read-out: IC50 cytotoxic effects (viability)
Jurkat and H522 cells [4] = assay: F26BP measurement in cells; assay type: cell-based, human; settings: three hours exposure
Summary of the method: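 Cells plated at 1×10^5/well, 24 h in RPMI or DMEM (5% CO2, 37°C), then exposed to test compound for 3 h. Cells triturated, washed twice in PBS, dissolved in […] NaOH. F26BP measured by coupled enzyme reaction and normalized to BCA protein. Triplicate or quadruplicate; unpaired two-tailed t-test.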

Jurkat or H522 cells = assay: 2-[1-14C]-deoxy-D-glucose uptake; assay type: cell-based, human; settings: three hours exposure, Jurkat and H522
Summary of the method: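 Jurkat or H522 cells in RPMI 1640 + 10% FCS + 50 μg/ml gentamycin at 100,000/ml, treated immediately with DMSO vehicle or test compound for 3 h. Washed in glucose-free RPMI, 30 min with inhibitor, then 1 h with 14C-2-deoxyglucose (0.1 μCi/μl stock). Ice-cold washes, 0.5% SDS lysis, scintillation counting; counts normalized to BCA protein.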

Jurkat and H522 cells [5] = assay: Intracellular ATP bioluminescence assay; assay type: cell-based, human; settings: three hours exposure, Jurkat and H522
Summary of the method: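 After plating at 1×10^5 cells/well (24 h, 37°C, 5% CO2) and 3 h test compound exposure, adherent cells were washed with cold PBS, lysed in passive lysis buffer and scraped. One freeze (−80°C)/thaw (37°C) cycle, cleared at 4°C. ATP read by firefly luciferase/D-luciferin luminescence at 560 nm against an ATP standard curve, as nmol/mg BCA protein.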

[6] = test system: Jurkat T cell leukemia cells; assay: Annexin V / propidium iodide flow cytometry; assay type: cell-based, human; settings: 20 μM, five hours
[7] = Pharmacokinetic profile after IV administration; assay type: in vivo, female C57Bl/6 mice; settings: plasma
Summary of the method: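 Test compound was given IV to female C57Bl/6 mice, with 8 time points and 3 animals per time point. Plasma was extracted with acetonitrile and analysed by LC-MS/MS on a polar reverse-phase column with a 0.5% formic acid acetonitrile/water mobile phase. Tmax, Cmax, volume of distribution, half-life, clearance, AUCs and MRT were calculated from the concentration–time data.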

[8] = test system: Jurkat T cell leukemia cells; settings: previous studies; cited from earlier work
[9] = female, C57Bl/6, mouse, iv, 5 mg/kg

Sequence of recombinant human PFKFB3 protein (Q16875 whole entry): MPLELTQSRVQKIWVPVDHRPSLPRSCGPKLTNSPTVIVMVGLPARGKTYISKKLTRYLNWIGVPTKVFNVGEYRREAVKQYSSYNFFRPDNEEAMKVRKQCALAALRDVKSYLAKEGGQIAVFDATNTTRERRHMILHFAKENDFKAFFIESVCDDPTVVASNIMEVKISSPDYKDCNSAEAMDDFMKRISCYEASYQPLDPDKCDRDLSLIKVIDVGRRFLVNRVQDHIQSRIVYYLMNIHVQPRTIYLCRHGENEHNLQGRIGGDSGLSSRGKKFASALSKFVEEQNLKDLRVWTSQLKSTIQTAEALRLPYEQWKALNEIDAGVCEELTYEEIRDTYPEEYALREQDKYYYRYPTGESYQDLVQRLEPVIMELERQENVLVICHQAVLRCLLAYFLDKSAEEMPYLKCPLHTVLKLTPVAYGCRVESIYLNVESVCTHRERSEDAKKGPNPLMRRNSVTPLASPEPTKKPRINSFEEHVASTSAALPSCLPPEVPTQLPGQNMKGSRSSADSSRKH

Work on `O=C(C=Cc1cccnc1)c1ccncc1` [3PO, 3-(3-pyridinyl)-1-(4-pyridinyl)-2-propen-1-one, reference compound] yielded an IC50 [1] of 22.9 µM, an IC50 [2] of 7.2 µM and an IC50 [3] of 5.57 µM. For the same molecule, the “effect on F26BP” value (Jurkat and H522 cells [4]) was “reduced”, the “effect on glucose uptake (14C-2DG)” value (Jurkat or H522 cells) was “reduced” and the “effect on intracellular ATP” value (Jurkat and H522 cells [5]) was “reduced”. For the same molecule, the “cells undergoing early apoptosis (Annexin V+/PI−)” value [6] was “increased”, the AUC0-inf ([7]; IV, C57Bl/6 mice) was 36 ng/h/mL and the Cmax [7, 9] was 113 ng/mL. For the same molecule, the clearance [7, 9] was 2310 mL/min/kg, the half-life [7, 9] was 18 min and the “concentrations that caused cell death” value [8] was > 10 µM.

Source: paper PMC3742633 (Molecular cancer therapeutics, 2013)
